The subject of one data set is MG-63. As to the kind of experiment: Induction of human MG63 cell differentiation assessed as increase in bone nodule formation after 14 days by Alizarin Red S staining-based spectrophotometric analysis. In kind it is functional. An outline of the steps:
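Cells from dissociated MG-63 sarcospheres were grown in α-MEM with 10% FBS until 70% confluent. They were then switched to mineralization medium (10 mM β-glycerophosphate, 10−8 M dexamethasone, […] ascorbic acid 2-phosphate) and exposed continuously to 0.025–0.5 μM compound for 14 days. After fixation, Alizarin Red S staining (pH 4.2) was eluted with 10% cetylpyridinium chloride and read at 570 nm. Values are OD relative to medium-alone control, in triplicate.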

The target in the next data set is Histone deacetylase 2 (Homo sapiens, UniProt Q92769). The experiment in a line: Inhibition of recombinant HDAC2 (unknown origin) by homogeneous fluorescence release assay.
The next data set has as its target T1, Histone deacetylase 11 (Homo sapiens, UniProt Q96DB2).
T1 sequence (Q96DB2 whole entry): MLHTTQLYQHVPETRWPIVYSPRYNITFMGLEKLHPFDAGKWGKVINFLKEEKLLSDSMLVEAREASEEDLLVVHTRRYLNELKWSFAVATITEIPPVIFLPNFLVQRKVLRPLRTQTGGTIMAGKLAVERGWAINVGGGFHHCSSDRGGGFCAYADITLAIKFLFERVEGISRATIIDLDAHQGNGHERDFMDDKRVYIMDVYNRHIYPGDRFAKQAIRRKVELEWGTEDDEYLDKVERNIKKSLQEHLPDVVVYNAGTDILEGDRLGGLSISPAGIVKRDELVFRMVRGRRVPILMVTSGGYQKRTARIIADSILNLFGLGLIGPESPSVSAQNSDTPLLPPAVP
The experiment in a line: Inhibition of recombinant HDAC11 (unknown origin) by homogeneous fluorescence release assay.

Data set [1] deals with T2, Protein deacetylase HDAC6 (Homo sapiens, UniProt Q9UBN7).
T2 sequence (Q9UBN7 whole entry): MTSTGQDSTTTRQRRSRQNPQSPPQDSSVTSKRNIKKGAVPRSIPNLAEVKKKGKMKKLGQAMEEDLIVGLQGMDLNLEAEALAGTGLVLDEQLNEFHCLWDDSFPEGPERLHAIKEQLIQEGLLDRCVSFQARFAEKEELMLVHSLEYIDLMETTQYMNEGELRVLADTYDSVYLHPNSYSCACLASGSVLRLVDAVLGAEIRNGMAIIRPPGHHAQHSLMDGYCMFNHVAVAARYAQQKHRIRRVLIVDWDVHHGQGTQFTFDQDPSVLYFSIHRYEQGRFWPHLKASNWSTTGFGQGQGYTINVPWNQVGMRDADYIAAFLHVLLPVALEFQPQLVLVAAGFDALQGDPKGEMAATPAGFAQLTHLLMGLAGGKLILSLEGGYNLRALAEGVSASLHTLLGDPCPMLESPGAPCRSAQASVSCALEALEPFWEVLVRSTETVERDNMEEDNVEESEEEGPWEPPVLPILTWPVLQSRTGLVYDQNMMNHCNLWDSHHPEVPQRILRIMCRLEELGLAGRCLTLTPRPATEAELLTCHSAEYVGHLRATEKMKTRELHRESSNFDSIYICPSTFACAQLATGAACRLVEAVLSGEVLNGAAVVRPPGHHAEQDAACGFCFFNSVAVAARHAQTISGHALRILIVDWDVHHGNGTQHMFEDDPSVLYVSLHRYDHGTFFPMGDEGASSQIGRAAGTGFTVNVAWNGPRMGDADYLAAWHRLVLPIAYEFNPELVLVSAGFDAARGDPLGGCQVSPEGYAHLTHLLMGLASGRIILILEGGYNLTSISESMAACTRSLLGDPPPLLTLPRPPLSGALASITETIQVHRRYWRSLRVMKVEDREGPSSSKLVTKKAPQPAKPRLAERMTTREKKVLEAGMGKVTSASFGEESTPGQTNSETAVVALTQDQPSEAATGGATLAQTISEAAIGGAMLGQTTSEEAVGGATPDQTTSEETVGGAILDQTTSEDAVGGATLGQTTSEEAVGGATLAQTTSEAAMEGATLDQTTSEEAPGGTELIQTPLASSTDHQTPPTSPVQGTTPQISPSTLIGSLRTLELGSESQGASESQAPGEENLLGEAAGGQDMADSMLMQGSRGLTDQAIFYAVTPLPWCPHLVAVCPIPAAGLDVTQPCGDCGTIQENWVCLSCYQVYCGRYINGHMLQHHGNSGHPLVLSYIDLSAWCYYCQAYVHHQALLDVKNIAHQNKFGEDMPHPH
The experiment in a line: Inhibition of recombinant HDAC6 (unknown origin) by homogeneous fluorescence release assay.

Data set [2] can be described thus: Cytotoxicity against human MG63 cells assessed as growth inhibition at 0.5 uM treated for 14 days measured on day 14 post last treatment by Alamar Blue assay. To be noted: mg-63, 336 h. In kind it is cell-based. A digest of the protocol: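 MG-63 sarcosphere-derived cells, 10000 seeded, grown in complete α-MEM to 70% confluence. Then kept in mineralization medium (10 mM β-glycerophosphate, 10−8 M dexamethasone, ascorbic acid 2-phosphate) with continuous compound exposure (0.025–0.5 μM) for 14 days. Viability then read by Alamar Blue.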
(Alamar Blue is a resazurin reagent that responds to reducing activity.)

In the next data set the target is Histone deacetylase 3 (Homo sapiens, UniProt O15379). As to the kind of experiment: Inhibition of recombinant HDAC3 (unknown origin) by homogeneous fluorescence release assay.
For a further data set, the target named is Histone deacetylase 1 (Homo sapiens, UniProt Q13547). The experiment in a line: Inhibition of recombinant HDAC1 (unknown origin) by homogeneous fluorescence release assay.
The target in a further data set is T3, Histone deacetylase 8 (Homo sapiens, UniProt Q9BY41).
T3 sequence (Q9BY41 whole entry): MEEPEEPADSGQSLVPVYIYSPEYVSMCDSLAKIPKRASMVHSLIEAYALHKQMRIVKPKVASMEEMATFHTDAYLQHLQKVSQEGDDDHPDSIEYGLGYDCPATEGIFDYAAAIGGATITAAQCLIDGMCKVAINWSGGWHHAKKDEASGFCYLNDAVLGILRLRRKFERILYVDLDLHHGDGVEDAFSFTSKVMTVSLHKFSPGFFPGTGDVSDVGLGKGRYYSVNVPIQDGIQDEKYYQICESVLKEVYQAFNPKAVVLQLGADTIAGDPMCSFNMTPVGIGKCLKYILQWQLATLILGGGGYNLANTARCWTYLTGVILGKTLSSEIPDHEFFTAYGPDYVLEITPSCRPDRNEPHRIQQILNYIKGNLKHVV
As to the kind of experiment: Inhibition of recombinant HDAC8 (unknown origin) by homogeneous fluorescence release assay.

The term IC50 denotes the concentration needed to halve the response being measured.

Chain of Histone deacetylase 1 (Q13547 whole entry): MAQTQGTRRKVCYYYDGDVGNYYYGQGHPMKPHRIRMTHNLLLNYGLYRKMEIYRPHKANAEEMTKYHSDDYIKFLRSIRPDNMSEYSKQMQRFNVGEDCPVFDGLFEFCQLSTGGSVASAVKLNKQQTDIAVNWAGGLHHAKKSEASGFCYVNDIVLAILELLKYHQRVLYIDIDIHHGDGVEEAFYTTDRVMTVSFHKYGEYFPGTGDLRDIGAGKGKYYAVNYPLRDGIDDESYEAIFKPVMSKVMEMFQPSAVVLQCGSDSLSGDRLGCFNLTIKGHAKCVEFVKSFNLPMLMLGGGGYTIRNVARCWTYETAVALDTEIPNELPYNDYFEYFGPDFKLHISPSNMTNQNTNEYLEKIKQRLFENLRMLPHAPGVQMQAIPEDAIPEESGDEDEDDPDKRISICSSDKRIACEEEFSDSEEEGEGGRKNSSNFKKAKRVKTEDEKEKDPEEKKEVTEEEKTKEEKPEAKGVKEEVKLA
Chain of Histone deacetylase 3 (O15379 whole entry): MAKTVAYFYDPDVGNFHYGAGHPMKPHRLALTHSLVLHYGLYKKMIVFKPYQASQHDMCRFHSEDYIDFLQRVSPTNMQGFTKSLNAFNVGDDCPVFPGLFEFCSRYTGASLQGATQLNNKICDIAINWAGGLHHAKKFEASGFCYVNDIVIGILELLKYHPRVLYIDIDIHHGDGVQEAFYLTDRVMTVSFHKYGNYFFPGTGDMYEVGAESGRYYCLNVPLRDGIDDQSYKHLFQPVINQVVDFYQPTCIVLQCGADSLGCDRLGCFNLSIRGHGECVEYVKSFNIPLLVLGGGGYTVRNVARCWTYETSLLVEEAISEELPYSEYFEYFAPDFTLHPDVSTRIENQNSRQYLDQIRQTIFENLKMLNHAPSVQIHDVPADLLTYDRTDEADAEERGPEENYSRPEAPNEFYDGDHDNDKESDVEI
Chain of Histone deacetylase 2 (Q92769 whole entry): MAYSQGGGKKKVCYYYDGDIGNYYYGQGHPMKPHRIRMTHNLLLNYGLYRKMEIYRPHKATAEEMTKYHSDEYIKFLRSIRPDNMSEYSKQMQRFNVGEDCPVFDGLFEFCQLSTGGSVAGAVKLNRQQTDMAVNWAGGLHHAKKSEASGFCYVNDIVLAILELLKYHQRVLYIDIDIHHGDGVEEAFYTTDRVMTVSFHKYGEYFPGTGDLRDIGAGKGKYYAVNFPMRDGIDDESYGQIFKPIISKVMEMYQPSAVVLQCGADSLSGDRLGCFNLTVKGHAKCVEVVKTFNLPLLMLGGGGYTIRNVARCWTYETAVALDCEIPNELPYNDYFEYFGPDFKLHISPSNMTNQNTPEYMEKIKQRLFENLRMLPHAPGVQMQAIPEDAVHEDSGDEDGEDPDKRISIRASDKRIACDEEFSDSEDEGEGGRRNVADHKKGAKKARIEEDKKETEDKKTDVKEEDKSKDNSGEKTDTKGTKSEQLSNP

Take `O=C(CCCCSc1nc(-c2ccc(-c3ccccc3)cc2)cc(=O)[nH]1)NO`: the Activity result in the data set with MG-63 was “Dose-dependent effect”.
In the case of `O=C(/C=C/c1ccc(NC(=O)C(Cc2ccccc2)c2ccccc2)cn1)NO` (stereo not drawn), the IC50 at Histone deacetylase 2 came out at 1770 nM; on Histone deacetylase 11, 10200 nM; in data set [1], 10 nM; on Histone deacetylase 3, 80 nM; at Histone deacetylase 1, 1420 nM; at Histone deacetylase 8, 610 nM. Moreover, the Activity entry in data set [2] is reported as “Toxic”.
